Data reported in ChEMBL document CHEMBL4118159, “Discovery of tetrahydroindazoles as a novel class of potent and in vivo efficacious gamma secretase modulators” (Bioorg Med Chem, 2018).

Columns and labels:
[1] = molecular target: Gamma-secretase; experiment: Modulation of gamma secretase in human H4 cells expressing human wild type APP assessed as inhibition of amyloid beta 42 production after 22 hrs by electrochemiluminescence assay; assay type: cell-based
How it was run: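 H4 cells overexpressing human APPwt, 10,000/well, were exposed to compound 22 h at 37°C, 5% CO2. Supernatant was diluted with medium on an MSD anti-Aβ42 plate and detected with S-tag 6E10 (1:50, 1 h). Read-out was electrochemiluminescence.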

[2] = tested on: Rattus norvegicus; experiment: In vivo modulation of gamma secretase in rat brain homogenate assessed as decrease in amyloid beta 42 levels at 25 mg/kg, po measured after 3 hrs by electrochemiluminescence assay relative to control; assay type: functional; set-up: scale not given: the % may be the effect or the level left
How it was run: (§1)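 Rats dosed orally with compound in 0.5% Natrosol/0.01% Tween 80, then anesthetized (Ketavet, Inactin i.p.) and decapitated 3 h later. Brain slices were homogenized in 20 mM Tris pH 8.5 + 0.2% Triton X-100 (5-fold v/w) and spun 1 h at 210,000 x g, 4°C. Aβ42 in the supernatant was read by MSD electrochemiluminescence with S-tag 4G8 detection.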

[3] = Drug uptake in Han Wistar rat plasma at 10 umol/kg, po administered via gavage measured 3 hrs post dose by LC/MS/MS analysis; assay type: ADME, organism-based
How it was run: (§2)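 Fasted female Han Wistar rats were dosed by oral gavage as a Natrosol suspension. Animals were sacrificed 3 h later and plasma and tissues collected and frozen. Concentrations were measured by LC/MS/MS after acetonitrile precipitation.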

[4] = molecular target: Cytochrome P450 3A4 (Homo sapiens, UniProt P08684); experiment: Inhibition of CYP3A4 in human liver microsomes using testosterone as substrate in presence of NADPH by LC-MS/MS analysis; assay type: ADME
Sequence of Cytochrome P450 3A4 (P08684 whole entry): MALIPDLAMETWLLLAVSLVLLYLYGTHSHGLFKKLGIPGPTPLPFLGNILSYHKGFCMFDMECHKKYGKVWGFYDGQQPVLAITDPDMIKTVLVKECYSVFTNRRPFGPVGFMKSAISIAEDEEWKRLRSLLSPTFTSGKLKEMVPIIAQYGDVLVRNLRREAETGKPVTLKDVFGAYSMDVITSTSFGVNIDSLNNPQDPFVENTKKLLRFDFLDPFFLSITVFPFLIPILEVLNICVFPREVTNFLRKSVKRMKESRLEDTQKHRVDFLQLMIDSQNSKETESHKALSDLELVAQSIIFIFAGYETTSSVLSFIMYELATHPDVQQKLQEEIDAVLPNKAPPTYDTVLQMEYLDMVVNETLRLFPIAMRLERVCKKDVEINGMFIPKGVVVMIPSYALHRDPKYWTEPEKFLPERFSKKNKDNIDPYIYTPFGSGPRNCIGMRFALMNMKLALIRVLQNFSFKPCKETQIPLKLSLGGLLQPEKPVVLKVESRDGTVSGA
How it was run: (§3)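 Human pooled liver microsomes (0.1 mg/ml) at 37°C in 0.1 M Tris with 5 mM MgCl2. Substrates were dextromethorphan 7 µM (2D6), diclofenac 4 µM (2C9), (S)-mephenytoin 30 µM (2C19) and testosterone 60 µM (3A4). Test compound ran at five concentrations. Reactions were started with 1 mM NADPH and stopped by cooling to 8°C plus acetonitrile. Metabolite was read by LC-MS/MS against an isotope internal standard, relative to no-compound control.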

[5] = molecular target: Cytochrome P450 2C9 (Homo sapiens, UniProt P11712); experiment: Inhibition of CYP2C9 in human liver microsomes using diclofenac as substrate in presence of NADPH by LC-MS/MS analysis; assay type: ADME; how it was run: as §3
Sequence of Cytochrome P450 2C9 (P11712 whole entry): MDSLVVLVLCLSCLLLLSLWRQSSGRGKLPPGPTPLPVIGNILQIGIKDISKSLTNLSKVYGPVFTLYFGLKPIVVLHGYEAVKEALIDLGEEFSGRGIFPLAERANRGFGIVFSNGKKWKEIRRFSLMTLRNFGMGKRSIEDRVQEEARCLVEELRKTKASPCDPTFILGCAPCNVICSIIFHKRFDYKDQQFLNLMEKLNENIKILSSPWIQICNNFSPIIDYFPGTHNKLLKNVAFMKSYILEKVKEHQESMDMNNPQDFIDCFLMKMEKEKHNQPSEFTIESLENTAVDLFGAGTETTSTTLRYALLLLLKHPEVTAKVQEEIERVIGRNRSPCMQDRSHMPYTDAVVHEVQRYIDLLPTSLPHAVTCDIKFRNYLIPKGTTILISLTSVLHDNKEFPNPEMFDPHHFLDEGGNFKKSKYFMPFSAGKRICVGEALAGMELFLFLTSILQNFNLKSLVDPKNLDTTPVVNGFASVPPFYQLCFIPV

[6] = Clearance in Han Wistar rat at 1 umol/kg, iv administered as bolus by LC/MS/MS analysis; assay type: ADME, organism-based; conditions: in vivo
How it was run: (§4)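 Female fed Han Wistar rats received the compound as an i.v. solution. Blood was sampled at several time points and EDTA plasma prepared. Plasma levels were quantified by LC/MS/MS after acetonitrile precipitation, and PK parameters were calculated by non-compartmental analysis.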

[7] = molecular target: Gamma-secretase; experiment: Modulation of gamma-secretase in human E6 cells expressing HeLaTetON-NotchdeltaE-NLuc/CLuc-RBP assessed as notch cleavage after 16 hrs by bioluminescence assay; assay type: ADME, cell-based
[8] = molecular target: Cytochrome P450 2D6 (Homo sapiens, UniProt P10635); experiment: Inhibition of CYP2D6 in human liver microsomes using dextromethorphan as substrate in presence of NADPH by LC-MS/MS analysis; assay type: ADME; how it was run: as §3
Sequence of Cytochrome P450 2D6 (P10635 whole entry): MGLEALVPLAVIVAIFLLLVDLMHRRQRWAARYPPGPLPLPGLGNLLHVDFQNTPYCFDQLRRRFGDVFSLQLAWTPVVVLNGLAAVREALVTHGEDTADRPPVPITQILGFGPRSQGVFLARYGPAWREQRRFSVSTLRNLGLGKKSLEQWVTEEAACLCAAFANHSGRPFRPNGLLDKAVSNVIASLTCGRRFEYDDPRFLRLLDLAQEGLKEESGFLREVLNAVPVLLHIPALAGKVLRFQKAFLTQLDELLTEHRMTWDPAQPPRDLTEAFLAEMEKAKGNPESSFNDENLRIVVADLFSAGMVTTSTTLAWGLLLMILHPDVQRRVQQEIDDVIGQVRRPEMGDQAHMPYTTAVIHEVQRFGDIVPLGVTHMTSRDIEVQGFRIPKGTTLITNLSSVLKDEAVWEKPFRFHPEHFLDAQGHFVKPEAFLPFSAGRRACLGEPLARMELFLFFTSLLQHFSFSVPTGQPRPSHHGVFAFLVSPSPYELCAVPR

[9] = Protein binding in rat plasma at 1 uM after 5 hrs by equilibrium dialysis based LC-MS/MS analysis; assay type: ADME, cell-free; conditions: read-out: PPB (converted)
How it was run: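 Equilibrium dialysis: rat EDTA plasma spiked to 1 µM final, dialysed against PBS with dextran (pH 7.4) across a 5–10 kDa membrane. Run 5 h at 37°C; both sides analyzed by HPLC-MS/MS.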

[10] = molecular target: Cytochrome P450 2C19 (Homo sapiens, UniProt P33261); experiment: Inhibition of CYP2C19 in human liver microsomes using (S)-mephenytoin as substrate in presence of NADPH by LC-MS/MS analysis; assay type: ADME; how it was run: as §3
Sequence of Cytochrome P450 2C19 (P33261 whole entry): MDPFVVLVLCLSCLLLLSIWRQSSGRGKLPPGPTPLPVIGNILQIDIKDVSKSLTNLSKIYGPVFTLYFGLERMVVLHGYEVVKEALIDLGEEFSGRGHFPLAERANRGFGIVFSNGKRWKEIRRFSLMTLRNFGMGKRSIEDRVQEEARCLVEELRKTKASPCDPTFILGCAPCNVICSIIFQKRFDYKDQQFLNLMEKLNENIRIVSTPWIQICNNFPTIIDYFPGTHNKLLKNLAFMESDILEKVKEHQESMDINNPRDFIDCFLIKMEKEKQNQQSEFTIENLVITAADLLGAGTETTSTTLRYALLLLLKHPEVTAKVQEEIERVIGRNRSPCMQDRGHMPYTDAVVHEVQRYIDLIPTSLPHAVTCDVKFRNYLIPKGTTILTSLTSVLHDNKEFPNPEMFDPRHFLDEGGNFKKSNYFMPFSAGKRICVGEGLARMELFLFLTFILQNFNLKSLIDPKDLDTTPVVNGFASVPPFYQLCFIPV

[11] = Apparent permeability from apical to basolateral side in MDCK cells expressing human MDR1 at 1 uM at pH 7.4; assay type: ADME, cell-based, Canis lupus familiaris; conditions: dog, MDCK-MDR1, pH 7.4
How it was run: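 MDCK-MDR1 monolayers; transport measured apical-to-basal and basal-to-apical at pH 7.4, 37°C, starting from 1 µM in the donor compartment; apparent permeability coefficients derived.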

[12] = tested on: Rattus norvegicus; experiment: Decrease in total amyloid beta 42 levels in rat brain homogenate at 30 mg/kg, po measured after 3 hrs by electrochemiluminescence assay relative to control; set-up: scale not given: the % may be the effect or the level left; conditions: in vivo
[13] = Modulation of gamma secretase in rat E18 cells assessed as inhibition of amyloid beta 42 production after 22 hrs by electrochemiluminescence assay; assay type: cell-based
[14] = Volume of distribution at steady state in Han Wistar rat at 1 umol/kg, iv administered as bolus by LC/MS/MS analysis; assay type: ADME, organism-based; conditions: in vivo, read-out: Vdss; how it was run: as §4
[15] = Unbound brain concentration in rat brain at 30 mg/kg, po measured after 3 hrs by LC/MS/MS analysis; assay type: ADME, organism-based; conditions: in vivo
How it was run: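 Unbound brain concentration estimated from unbound plasma exposure 3 h after oral dosing, assuming equal plasma–brain distribution. Plasma sampled after dosing in 0.5% Natrosol/0.01% Tween 80 and quantified by LC/MS/MS.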

[16] = Drug uptake in Han Wistar rat brain at 10 umol/kg, po administered via gavage measured 3 hrs post dose by LC/MS/MS analysis; assay type: ADME, organism-based; conditions: read-out: Drug uptake; how it was run: as §2
[17] = molecular target: T1, hERG (KCNH2) (Homo sapiens, UniProt Q12809); experiment: Inhibition of human ERG at 1 uM by patch clamp assay relative to control
T1 sequence (Q12809 whole entry): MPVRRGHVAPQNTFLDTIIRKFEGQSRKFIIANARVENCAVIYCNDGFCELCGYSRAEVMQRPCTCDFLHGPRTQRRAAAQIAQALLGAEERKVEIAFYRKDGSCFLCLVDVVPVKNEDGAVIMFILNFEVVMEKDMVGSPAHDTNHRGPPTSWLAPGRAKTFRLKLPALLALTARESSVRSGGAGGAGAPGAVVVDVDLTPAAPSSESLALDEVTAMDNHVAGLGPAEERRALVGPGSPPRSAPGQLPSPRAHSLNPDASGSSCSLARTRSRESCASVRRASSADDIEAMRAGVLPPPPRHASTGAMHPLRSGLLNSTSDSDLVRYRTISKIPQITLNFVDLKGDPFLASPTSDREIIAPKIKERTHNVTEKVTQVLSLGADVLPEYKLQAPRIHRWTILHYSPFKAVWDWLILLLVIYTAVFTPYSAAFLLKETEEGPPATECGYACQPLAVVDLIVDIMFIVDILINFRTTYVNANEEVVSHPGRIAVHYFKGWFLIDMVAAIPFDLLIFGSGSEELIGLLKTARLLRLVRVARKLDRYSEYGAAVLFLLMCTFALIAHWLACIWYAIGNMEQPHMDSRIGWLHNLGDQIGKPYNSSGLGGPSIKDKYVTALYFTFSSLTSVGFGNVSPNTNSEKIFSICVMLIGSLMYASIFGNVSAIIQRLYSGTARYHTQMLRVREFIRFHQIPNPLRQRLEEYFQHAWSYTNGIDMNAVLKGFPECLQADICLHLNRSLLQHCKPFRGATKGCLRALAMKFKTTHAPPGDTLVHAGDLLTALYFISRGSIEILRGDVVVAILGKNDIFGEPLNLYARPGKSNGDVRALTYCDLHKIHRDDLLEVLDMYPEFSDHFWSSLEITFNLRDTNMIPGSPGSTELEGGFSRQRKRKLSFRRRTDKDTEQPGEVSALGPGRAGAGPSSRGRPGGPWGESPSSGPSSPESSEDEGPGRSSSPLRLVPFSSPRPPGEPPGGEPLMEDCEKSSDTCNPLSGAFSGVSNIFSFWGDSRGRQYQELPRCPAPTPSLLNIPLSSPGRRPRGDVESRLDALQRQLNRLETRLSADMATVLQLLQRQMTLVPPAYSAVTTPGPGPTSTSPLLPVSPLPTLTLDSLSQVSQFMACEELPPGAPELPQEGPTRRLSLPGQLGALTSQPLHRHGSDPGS

[18] = tested on: Rattus norvegicus; experiment: Decrease in total amyloid beta levels in rat brain homogenate at 30 mg/kg, po measured after 3 hrs by electrochemiluminescence assay relative to control; set-up: scale not given: the % may be the effect or the level left; conditions: in vivo
[19] = tested on: Rattus norvegicus; experiment: In vivo modulation of gamma secretase in rat brain homogenate assessed as decrease in amyloid beta 42 levels at 30 mg/kg, po measured after 3 hrs by electrochemiluminescence assay relative to control; assay type: functional; set-up: scale not given: the % may be the effect or the level left; how it was run: as §1
[20] = Ratio of drug uptake in Han Wistar rat muscle to brain at 10 umol/kg, po administered via gavage measured 3 hrs post dose by LC/MS/MS analysis; assay type: ADME, organism-based; conditions: in vivo
How it was run: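 Fasted female Han Wistar rats given 10 µmol/kg orally; sacrificed 3 h post dose, tissues collected and frozen; samples acetonitrile-precipitated, supernatant diluted 1:100 and quantified by LC-ESI-MS/MS; muscle-to-brain concentration ratio.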

[21] = Efflux ratio of apparent permeability from […] in MDCK cells expressing human MDR1 at 1 uM at pH 7.4; assay type: ADME, cell-based, Canis lupus familiaris; conditions: dog, pH 7.4, 1 µM
How it was run: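 MDCK-MDR1 monolayers, pH 7.4, 37°C; transport measured apical-to-basal and basal-to-apical from 1 µM initial donor concentration; apparent permeability coefficients derived for each direction, ratio taken.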

[22] = molecular target: T2, Cytochrome P450 2C8 (Homo sapiens, UniProt P10632); experiment: Inhibition of CYP2C8 in human liver microsomes in presence of NADPH by LC-MS/MS analysis; assay type: ADME
T2 sequence (P10632 whole entry): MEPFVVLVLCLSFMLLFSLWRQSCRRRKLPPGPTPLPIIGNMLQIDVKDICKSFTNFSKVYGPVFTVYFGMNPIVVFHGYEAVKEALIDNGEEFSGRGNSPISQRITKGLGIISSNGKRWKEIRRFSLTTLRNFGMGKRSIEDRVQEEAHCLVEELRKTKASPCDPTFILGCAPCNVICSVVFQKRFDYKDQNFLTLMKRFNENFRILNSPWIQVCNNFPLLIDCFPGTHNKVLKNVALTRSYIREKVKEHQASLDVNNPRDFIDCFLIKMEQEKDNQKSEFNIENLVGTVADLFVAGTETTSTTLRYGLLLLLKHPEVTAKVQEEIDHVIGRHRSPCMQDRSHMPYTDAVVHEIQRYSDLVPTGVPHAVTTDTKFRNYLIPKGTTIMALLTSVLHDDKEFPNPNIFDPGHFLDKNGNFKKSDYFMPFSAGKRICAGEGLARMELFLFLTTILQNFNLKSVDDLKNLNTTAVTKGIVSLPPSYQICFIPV

[23] = Drug uptake in Han Wistar rat muscle at 10 umol/kg, po administered via gavage measured 3 hrs post dose by LC/MS/MS analysis; assay type: ADME, organism-based, Muscle tissue; conditions: read-out: Drug uptake; how it was run: as §2
[24] = Mean residence time in Han Wistar rat at 1 umol/kg, iv administered as bolus by LC/MS/MS analysis; assay type: ADME, organism-based; conditions: in vivo; how it was run: as §4
[25] = molecular target: T1, hERG (KCNH2); experiment: Inhibition of human ERG at 10 uM by patch clamp assay relative to control
[26] = Ratio of drug uptake in Han Wistar rat brain to plasma at 10 umol/kg, po administered via gavage measured 3 hrs post dose by LC/MS/MS analysis; assay type: ADME, organism-based; how it was run: as §2

CCn1ncc2c1CCC(Nc1nc3c(-c4cccc(Cl)c4)cccn3n1)C2 (stereo not drawn)
IC50 [1]: 40 nM

CCCn1ncc2c1CCC(Nc1nc3c(-c4ccc(F)cc4C)cccn3n1)C2 (stereo not drawn)
IC50 [1]: 60 nM

Cc1cc(F)ccc1-c1cccn2nc(Nc3ccc4c(cnn4C)c3)nc12
IC50 [1]: 1200 nM

CCn1ncc2c1CCC(Nc1nc3c(-c4ccc(OC)nc4)cccn3n1)C2 (stereo not drawn)
IC50 [1]: 90 nM

CCn1ncc2c1CCC(Nc1nc3c(-c4cc(F)c(F)c(F)c4)cccn3n1)C2 (stereo not drawn)
IC50 [1]: 30 nM

Cc1cc(F)ccc1-c1cccn2nc(NC3CCc4c(cnn4CC(C)C)C3)nc12 (stereo not drawn)
IC50 [1]: 3400 nM

CCCCn1ncc2c1CCC(Nc1nc3c(-c4ccc(F)cc4C)cccn3n1)C2 (stereo not drawn)
IC50 [1]: 2770 nM

CCn1ncc2c1CCC(Nc1nc3c(-c4ccccc4Cl)cccn3n1)C2 (stereo not drawn)
IC50 [1]: 60 nM

CCn1ncc2c1CCC(Nc1nc3c(-c4ccc(F)cc4)cccn3n1)C2 (stereo not drawn)
IC50 [1]: 180 nM

CCn1ncc2c1CC[C@@H](Nc1nc3c(-c4ccc(F)cc4C)cccn3n1)C2
Activity [2]: 53%
concentration at 3 h [3]: 2680 nM
IC50 [4]: > 50000 nM
IC50 [5]: 25000 nM
clearance [6]: 40 mL/min/kg
IC50 [7]: > 30000 nM
IC50 [8]: > 50000 nM
fraction unbound at 5 h, 1 µM [9]: 0.012
IC50 [1]: 40 nM
IC50 [10]: 36000 nM
Papp A→B at 1 µM [11]: 78 ×10⁻⁶ cm/s
Activity [12]: 3%
IC50 [13]: 40 nM
Vd [14]: 1.5 L/kg
Cp(f) [15]: 30 nM
concentration at 3 h [16]: 2990 nM
inhibition at 1 µM [17]: 8%
Activity [18]: 5%
Activity [19]: 47%
Ratio [20]: 0.9
Ratio [21]: 0.7
IC50 [22]: 9500 nM
concentration at 3 h [23]: 2600 nM
MRT [24]: 36 min
inhibition at 10 µM [25]: 39%
Kp at 3 h [26]: 1.1

CCn1nnc2c1CCC(Nc1nc3c(-c4ccc(F)cc4C)cccn3n1)C2 (stereo not drawn)
IC50 [1]: 2200 nM

CCn1ncc2c1CCC(Nc1nc3c(-c4cccnc4)cccn3n1)C2 (stereo not drawn)
IC50 [1]: 350 nM

Cc1cc(F)ccc1-c1cccn2nc(NC3CCc4[nH]ncc4C3)nc12 (stereo not drawn)
IC50 [1]: 4570 nM

CCn1ncc2c1CC[C@H](Nc1nc3c(-c4ccc(F)c(Cl)c4)cccn3n1)C2
IC50 [1]: 194 nM

CCn1ncc2c1CCC(Nc1nc3c(-c4cccnc4OC)cccn3n1)C2 (stereo not drawn)
IC50 [1]: 500 nM

CCc1nn(C)c2c1CCC(Nc1nc3c(-c4ccc(F)cc4C)cccn3n1)C2 (stereo not drawn)
IC50 [1]: 3130 nM

CCn1nc(Cl)c2c1CCC(Nc1nc3c(-c4ccc(F)cc4C)cccn3n1)C2 (stereo not drawn)
IC50 [1]: 750 nM

CCc1nnn2c1CCC(Nc1nc3c(-c4ccc(F)cc4C)cccn3n1)C2 (stereo not drawn)
IC50 [1]: 740 nM
